From PubChem BioAssay
Hits are enriched below; roughly 3.5% of the tested compounds scored in any of these assays.
MrgX1 PAM – human MrgX1 positive allosteric modulation, primary screen; Q96LB2; actives 0.63% (n = 310,000); B-score at 10 µM; MrgX1-HEK293, Fluo-4 calcium flux, FDSS; active compounds read high;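 active means plate-corrected calcium response at least 3 library SD above typical, normal starting fluorescence, not activating the receptor alone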;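 further: compound read alongside a low EC10 to EC30 dose of BAM8-22 agonist; peak minus trough fluorescence over baseline measured at the second addition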
Target sequence (Q96LB2 whole entry, looked up): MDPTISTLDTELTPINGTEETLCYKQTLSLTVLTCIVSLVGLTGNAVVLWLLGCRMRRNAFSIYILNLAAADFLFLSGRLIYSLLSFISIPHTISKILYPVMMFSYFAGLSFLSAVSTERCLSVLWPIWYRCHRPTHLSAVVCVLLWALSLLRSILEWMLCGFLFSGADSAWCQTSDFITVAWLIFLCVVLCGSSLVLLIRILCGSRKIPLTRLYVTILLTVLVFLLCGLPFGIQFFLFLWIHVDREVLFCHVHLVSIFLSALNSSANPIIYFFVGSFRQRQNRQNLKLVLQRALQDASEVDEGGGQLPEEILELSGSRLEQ
RGS4 act – potentiators or activators of RGS4; HEK293 M3R/inducible RGS4, carbachol calcium flux Fluo4; active compounds read low; AID 463111; actives 0.92% (n = 310,000); B-score at 10 µM;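 active means B-score of the integrated calcium signal more than 4 SD below the library mean, with starting fluorescence not abnormally high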;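 further: negative B-score means reduced calcium response which marks RGS4 activation or potentiation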
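Assay system: HEK293 FlpIn-TREx cells, stable M3R, doxycycline-inducible RGS4 / Probe or stimulus: carbachol, ECmax concentration / Times: overnight RGS4 induction, 30 min dye load 37 °C, 20 min compound RT / Signal: kinetic calcium fluorescence imaging with Fluo4-AM dye, 2 µM / Measure: Agonist-evoked peak-minus-minimum fluorescence over baseline, integrated ratio, B score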
RGS4 block – human RGS4 inhibition; HEK293 M3R/RGS4 inducible, Fluo-4 calcium flux; active compounds read high; triggered by carbachol at its EC20; B-score at 10 µM; actives 0.45% (n = 310,000);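 active means B-score, a plate-corrected calcium signal, over three deviations above library mean, with baseline fluorescence within five deviations of library mean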;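 further: RGS4 expression induced by doxycycline in cells with stable M3 receptor; B-score is computed from the integrated fluorescence ratio over baseline after carbachol; higher B-score means a larger calcium signal and so more RGS4 inhibition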
Target sequence (P49798 whole entry, looked up): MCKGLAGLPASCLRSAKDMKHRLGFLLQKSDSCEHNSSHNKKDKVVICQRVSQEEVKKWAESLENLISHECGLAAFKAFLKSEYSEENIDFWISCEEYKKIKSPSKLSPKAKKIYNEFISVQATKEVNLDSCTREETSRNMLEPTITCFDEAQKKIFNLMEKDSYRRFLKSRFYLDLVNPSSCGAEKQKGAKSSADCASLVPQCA
MrgX1 agonist – human MrgX1 receptor agonism, primary screen; MrgX1-HEK293 cells, Fluo-4 calcium fluorescence, agonist mode; active compounds read high; B-score at 10 µM; actives 0.44% (n = 310,000); AID 588627;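 active means calcium response B-score plate-corrected fluorescence ratio at least 3 library SD, with starting fluorescence B-score inside 5 SD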
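Material: HEK293 cells stably expressing human MrgX1 receptor | Quantity: 15,000 cells per well | Times: Cells plated overnight, dye loaded 0.5 h 37 °C, 0.5 h room temperature | Measured by: Kinetic Fluo-4 NW fluorescence of intracellular calcium | Control set: Positive and negative controls per plate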
MrgX1 antag – blocks BAM8-22 activation of human MrgX1 receptor; Q96LB2; MRGX1-HEK293 calcium flux, Fluo-4, BAM8-22 antagonism; active compounds read low; B-score at 10 µM; actives 1.3% (n = 310,000); AID 588676;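 active means calcium-response B-score plate-corrected more than 3 library SD below zero, starting fluorescence within 5 deviations, no agonist response on first addition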;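 further: peak minus trough fluorescence over baseline after final BAM8-22 challenge near maximal dose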
MrgX1 ag reconf – confirmation of human MrgX1 receptor agonists; shares compounds with MrgX1 agonist; MrgX1-HEK293, Fluo-4 calcium fluorescence, FDSS; actives 78% (n = 600); activation, % at 10 µM;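 active means calcium signal rise, corrected for plate position, at least 3 library SD high, with starting brightness within 5 such deviations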
HEK293 Ca flux – MrgX1 antagonist counter-screen hit in parental HEK293 cells; shares compounds with MrgX1 antag; Fluo-4 calcium fluorescence, FDSS; fluorescence ratio F(max-min)/F0 at 10 µM; actives 2% (n = 4,000);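 active means duplicate-averaged calcium fluorescence ratio at least three times the standard deviation of buffer wells, a nonspecific response in parental cells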
HEK293 Ca counter – MrgX1 allosteric activator counter-screen hit in parental HEK293 cells; shares compounds with MrgX1 antag; parental HEK293 calcium flux, Fluo-4 fluorescence ratio; active compounds read high; fluorescence ratio F(max-min)/F0 at 10 µM; actives 0.4% (n = 4,000); AID 624114;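 active means calcium fluorescence ratio, averaged over duplicates, at least 3 SD of the buffer-well ratio, meaning a nonspecific response in receptor-free cells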;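 further: untransfected parental HEK293 lacking MrgX1 used as counterscreen for MrgX1 allosteric activators; fluorescence change taken during the second addition on a kinetic imager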
HEK293 Ca cntr2 – MrgX1 activator counter-screen hit in parental HEK293 cells | Fluo-4 calcium fluorescence (FDSS); active compounds read high | shares compounds with MrgX1 antag | fluorescence ratio F(max-min)/F0 at 10 µM | actives 8.7% (n = 4,000);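 active means calcium fluorescence ratio at least three times the spread of buffer wells, meaning a non-specific response in parental cells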
A number is an active result; – = inactive; · = no result given.

SMILES	MrgX1 PAM	RGS4 act	RGS4 block	MrgX1 agonist	MrgX1 antag	MrgX1 ag reconf	HEK293 Ca flux	HEK293 Ca counter	HEK293 Ca cntr2
CC1=NN(c2ccccc2)C(=O)/C1=C/c1cccs1	–	–	–	–	–	·	·	·	·
Cc1ccc(CC(=O)Nc2ccccc2N2CCOCC2)cc1C	–	·	·	35	–	94%	–	–	–
CCN(CC)CCOC(=O)c1ccccc1Br	–	–	–	–	–	·	·	·	·
CCSc1nnc(-c2cc(Br)ccc2N=Cc2c(C)[nH]n(-c3ccccc3)c2=O)c(=O)[nH]1	–	–	–	71	–	109%	–	–	61
O=C(N/C(=C\c1ccc([N+](=O)[O-])cc1)C(=O)N1CCCCC1)c1ccccc1Br	–	–	–	–	–	·	·	·	·
CN1CCN(C(=O)c2cc(=O)c3cc(Cl)cc(Cl)c3o2)CC1	–	–	–	–	–	·	·	·	·
CC(NC(=O)c1cccc(N(C)C)c1)c1ccc(-n2ccnc2)cc1 (stereo not given)	–	–	–	–	–	·	·	·	·
COc1cccc(NC(=O)CSc2nc(O)c(C)c(=O)n2-c2ccc(C)cc2)c1	–	–	–	–	–	·	·	·	·
O=C(Nc1nnc(-c2ccc3c(c2)CCCC3)o1)c1ccccc1	–	–	–	28	–	140%	–	–	51
Cc1ccc(NCC(=O)Nc2cccc(F)c2)cc1S(=O)(=O)N1CCCCCC1	–	–	–	–	–	·	·	·	·
Cc1[nH]n(-c2ccc(Cl)cc2)c(=O)c1C(=O)c1ccccc1	–	–	–	40	–	82%	–	–	–
CC1CCN(CC(=O)Nc2ccc(S(=O)(=O)N3CCCCC3)cc2)CC1	–	–	–	–	–	·	·	·	·
Cn1c(-c2ccccc2)c(CCO)c2ccccc21	–	–	–	43	–	184%	–	–	–
COc1ccccc1C(=O)NNC(=S)NC(=O)c1cc(OC)c(OC)c(OC)c1	–	–	–	101	–	453%	–	–	93
CCn1c(=O)c(C(=O)CN2CCN(S(=O)(=O)c3ccccc3)CC2)c(N)n(Cc2ccccc2)c1=O	–	–	–	27.4	–	187.8%	–	–	–
Cc1c(C(=O)N2CCN(CCc3ccccn3)CC2)oc2ccc(Cl)cc12	–	–	–	–	–	·	·	·	·
CCOC(=O)c1ccc(NC(=O)C(=O)NCC2(c3ccc(OC)cc3)CCOCC2)cc1	–	–	–	–	–	·	·	·	·
Cn1c(N)c(Sc2ccccc2[N+](=O)[O-])c(=O)n(C)c1=O	–	–	–	–	–	·	·	·	·
CC(Sc1nnc(-c2ccc(OC(F)F)cc2)n1N)C(=O)NCC1CCCO1 (stereo not given)	–	–	–	–	–	·	·	·	·
CCOc1c(Cl)cc(C(=O)Nc2ccccc2C(=O)O)cc1Cl	–	–	–	48	–	78%	–	–	–
CCC1(C)NC(=O)N(CC(=O)Nc2sc3c(c2C(=O)OC)CCCCC3)C1=O (stereo not given)	–	–	–	28	–	437%	–	–	128
O=C(CSc1nnc(NC(=O)C2CCC2)s1)NC1CC1	–	–	–	40	–	–	–	–	–
CN1c2ccccc2C(O)=C(C(=O)Nc2ccccc2)S1(=O)=O	–	–	–	41	–	–	–	–	–
c1ccc(CNc2ncnc3scc(-c4cccs4)c23)nc1	–	–	–	27	–	160%	–	–	–
Cc1ccc(OCC(=O)N2CCc3ccccc3C2)cc1	–	–	–	–	–	·	·	·	·
SMILES	MrgX1 PAM	RGS4 act	RGS4 block	MrgX1 agonist	MrgX1 antag	MrgX1 ag reconf	HEK293 Ca flux	HEK293 Ca counter	HEK293 Ca cntr2
CCOc1ccc(NS(=O)(=O)c2ccc(C(=O)NCC3(N(C)C)CCCCC3)cc2)cc1	–	–	–	–	–	·	·	·	·
Nc1c(C(=O)c2ccc(Cl)cc2)sc2nsc(SCCN3CCOCC3)c12	–	–	–	39	–	–	0.48	–	104
Cc1cc(N2CCOCC2)nc(NCc2ccccc2)n1	–	–	–	66	–	294%	–	–	–
O=C(NC(=S)NNC(=O)[C@H]1C[C@@H]1c1ccccc1)c1cccc(F)c1	–	–	–	159	–	600%	–	–	105
CCc1[nH]nc2c1C(c1ccc(Br)s1)C(C#N)=C(N)O2 (stereo not given)	–	·	·	48	–	146%	–	–	–
Cc1ccc(/C=C(\NC(=O)c2ccccc2)C(=O)NC2CCN(Cc3ccccc3)CC2)o1	–	–	–	–	–	·	·	·	·
CCOc1cc(-c2cc(-c3ccc(C)o3)nc(N)c2C#N)ccc1O	–	–	–	–	–	·	·	·	·
CC(C)OC(=O)CN1C(=O)S/C(=C/c2ccc(N3CCCCC3)o2)C1=O	–	–	–	64	–	–	0.079	–	–
NC(=Nc1ccc(Cl)cc1)c1ccccc1	–	–	–	90	–	280%	–	–	55
COc1cc(OC)cc(C(=O)N2CCC(C(=O)NCCc3ccccc3)CC2)c1	–	–	–	–	–	·	·	·	·
Cc1ccc(SCc2[nH]nc3c2C(c2ccco2)C(C#N)=C(N)O3)cc1 (stereo not given)	–	–	–	40	–	161%	–	–	–
C[C@H]1C=C(C(=O)NC2CC2)O[C@@H](OCc2ccc(CO)cc2)C1	–	–	–	–	–	·	·	·	·
COc1cc(C(=O)NC(=S)NNC(=O)[C@H]2C[C@@H]2c2ccccc2)cc(OC)c1OC	–	–	–	96	–	386%	–	–	76
Cc1ccc(-c2ccc(C3C(C#N)=C(N)Oc4n[nH]c(C)c43)o2)cc1 (stereo not given)	–	–	–	37	–	129%	–	–	–
CC(=O)c1ccc(OC(C)C)c(CSC(=N)N)c1	–	–	–	38	–	199%	–	–	–
COc1ccc(Cl)cc1NC(=O)CSc1nnc(Cc2ccc(C)cc2)c(=O)[nH]1	–	–	–	36	–	160%	–	–	–
COc1ccc2c(c1)sc(N)[n+]2Cc1cc(C)cc2cccnc12	–	–	–	–	–	·	·	·	·
Cc1ccc(N/C(N)=N/c2nc(C)cc(N3CCCCC3)n2)c(C)c1	–	–	–	34	–	137%	–	–	–
COCCN(C(=O)COC(=O)c1cc(C)oc1C)c1c(N)n(Cc2ccccc2)c(=O)[nH]c1=O	–	–	–	–	–	·	·	·	·
COC(=O)c1cc(=O)n(Cc2ccc(OC)c(OC)c2)c(=Nc2ccc(F)cc2)s1	–	–	–	–	–	·	·	·	·
Cn1c(=O)c(C(=O)CN2CCN(S(=O)(=O)c3ccccc3)CC2)c(N)n(Cc2ccccc2)c1=O	–	–	–	38	–	171%	–	–	46
Cc1cc(N2CCCCC2)nc(NCc2ccccc2)n1	–	–	–	83	–	340%	–	–	–
C[C@@H]1C2CC(C/C2=N\NC(=O)c2ccncc2)C1(C)C (stereo not given in full)	–	–	–	–	–	·	·	·	·
O=C(CCn1c(=O)[nH]c2ccccc2c1=O)NCCSCc1ccccc1	–	–	–	–	–	·	·	·	·
